# Measured values from ChEMBL document CHEMBL1817591, “Novel benzofuroxan derivatives against multidrug-resistant Staphylococcus aureus strains: design using Topliss' decision tree, synthesis and biological assay” (2011).
# Experiments:
# [1] = tested on: Staphylococcus aureus; assay: Antibacterial activity against multidrug-resistant Staphylococcus aureus 3SP/R33 after 18 hrs by serial broth microdilution method; type: functional; conditions: 3SP/R33, 18 h
# Summary of the method: (§1)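 Two-stage broth microdilution MIC in Tryptic Soy Broth, run in triplicate. Phase I used two-fold serial dilutions from DMSO/TSB 1:10 v/v stocks, with ampicillin and vancomycin as controls. The inoculum was 0.5 McFarland, diluted in saline and TSB. […] Phase II diluted a stock at twice the Phase I MIC across 11 columns.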
# [2] = tested on: Staphylococcus aureus; assay: Antibacterial activity against vancomycin-intermediate Staphylococcus aureus VISA3 at 2 times MIC of multidrug-resistant Staphylococcus aureus 3SP/R33 after 18 hrs by serial broth microdilution method; type: functional; conditions: VISA3, 18 h; summary of the method: as §1
Compound,MIC [1] [µg/mL],MIC [2] [µg/mL]
O=C(N/N=C/c1ccc2c(c1)no[n+]2[O-])c1ccc(Br)cc1,10,18
O=C(N/N=C/c1ccc2c(c1)no[n+]2[O-])c1ccc(Cl)cc1Cl,15,17.7
O=C(N/N=C/c1ccc2c(c1)no[n+]2[O-])c1ccc(Cl)c(Cl)c1,7.5,11.8
O=C(N/N=C/c1ccc2c(c1)no[n+]2[O-])c1ccccc1,10,16.2
O=C(N/N=C/c1ccc2c(c1)no[n+]2[O-])c1ccc([N+](=O)[O-])cc1,15,21.9
O=C(N/N=C/c1ccc2c(c1)no[n+]2[O-])c1ccc(C(F)(F)F)cc1,10,13.1
O=C(N/N=C/c1ccc2c(c1)no[n+]2[O-])c1ccc(Cl)cc1,10,15.3
O=C(N/N=C/c1ccc2c(c1)no[n+]2[O-])c1ccc([N+](=O)[O-])c(C(F)(F)F)c1,7.5,11.4
